# According to ChEMBL document CHEMBL1795297, “Design, synthesis and molecular docking studies of novel triazole as antifungal agent” (2011):
# Assays:
# Assay type in all cases: functional
# [1] = test system: Candida albicans; experiment: Antifungal activity against Candida albicans ATCC Y0109 after 24 hrs by micro-broth dilution method; conditions: ATCC Y0109, 24 h
# Method in brief: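 ATCC quality-control strain, tested in every assay. NCCLS M27-A2 broth microdilution. Compounds were dissolved in DMSO, serially diluted in growth medium, inoculated and incubated at 35 °C, with growth read at 24 h. MIC80 is the first well with about 80% growth reduction relative to the drug-free control. Each test was run three times and the mean of replicates taken.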
# [2] = test system: Candida parapsilosis; experiment: Antifungal activity against Candida parapsilosis clinical isolate by micro-broth dilution method; conditions: Lodderomyces parapsilosis
# Method in brief: (§1)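 Clinical isolate. MIC by broth microdilution following the NCCLS M27-A2 reference method for yeasts. Compounds were dissolved in DMSO, serially diluted in growth medium, inoculated and incubated at 35 °C. MIC80 is the first well with about 80% less growth than the drug-free well. Each test was run three times and the mean of replicates reported.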
# [3] = test system: Candida tropicalis; experiment: Antifungal activity against Candida tropicalis clinical isolate by micro-broth dilution method; method in brief: as §1
# [4] = test system: Cryptococcus neoformans; experiment: Antifungal activity against Cryptococcus neoformans ATCC BLS108 after 72 hrs by micro-broth dilution method; conditions: ATCC BLS108, 72 h
# Method in brief: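 Quality-control ATCC strain included in each assay. Microbroth dilution per NCCLS M27-A2. DMSO-dissolved compounds were serially diluted in growth medium, inoculated and held at 35 °C, with MIC read at 72 h. MIC80 is the first well showing about 80% growth reduction versus the drug-free well. Tests were done in triplicate and the mean reported.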
# [5] = test system: Trichophyton rubrum; experiment: Antifungal activity against Trichophyton rubrum clinical isolate by micro-broth dilution method; method in brief: as §1
# [6] = Antifungal activity against Fonsecaea compacta clinical isolate by micro-broth dilution method; method in brief: as §1
# [7] = test system: Nannizzia gypsea; experiment: Antifungal activity against Microsporum gypseum clinical isolate by micro-broth dilution method; method in brief: as §1
# [8] = test system: Aspergillus fumigatus; experiment: Antifungal activity against Aspergillus fumigatus clinical isolate by micro-broth dilution method; method in brief: as §1
Structure (SMILES),MIC80 [1] [µg/mL],MIC80 [2] [µg/mL],MIC80 [3] [µg/mL],MIC80 [4] [µg/mL],MIC80 [5] [µg/mL],MIC80 [6] [µg/mL],MIC80 [7] [µg/mL],MIC80 [8] [µg/mL]
CC(C)(C)C(=O)Nc1ccc(N2CCN(CC(O)(Cn3cncn3)c3ccc(F)cc3F)CC2)c(C(F)(F)F)c1 (configuration not stated),0.25,1,1,1,4,4,0.25,> 64
COc1ccc(/C=C/C(=O)Nc2ccc(N3CCN(CC(O)(Cn4cncn4)c4ccc(F)cc4F)CC3)c(C(F)(F)F)c2)cc1OC (configuration not stated),1,,,1,,,,4
O=C(Nc1ccc(N2CCN(CC(O)(Cn3cncn3)c3ccc(F)cc3F)CC2)c(C(F)(F)F)c1)c1ccco1 (configuration not stated),0.0625,,,0.25,,,,1
CCCCCC(=O)Nc1ccc(N2CCN(CC(O)(Cn3cncn3)c3ccc(F)cc3F)CC2)c(C(F)(F)F)c1 (configuration not stated),1,1,4,1,4,16,4,64
O=C(/C=C/c1cccc(Br)c1)Nc1ccc(N2CCN(CC(O)(Cn3cncn3)c3ccc(F)cc3F)CC2)c(C(F)(F)F)c1 (configuration not stated),0.25,,,0.25,,,,1
Cc1ccc(/C=C/C(=O)Nc2ccc(N3CCN(CC(O)(Cn4cncn4)c4ccc(F)cc4F)CC3)c(C(F)(F)F)c2)cc1 (configuration not stated),0.25,,,1,,,,4
Cc1ccc(C(=O)Nc2ccc(N3CCN(CC(O)(Cn4cncn4)c4ccc(F)cc4F)CC3)c(C(F)(F)F)c2)cc1 (configuration not stated),1,0.25,1,1,4,16,1,64
O=C(/C=C/c1cccc([N+](=O)[O-])c1)Nc1ccc(N2CCN(CC(O)(Cn3cncn3)c3ccc(F)cc3F)CC2)c(C(F)(F)F)c1 (configuration not stated),0.25,,,0.0625,,,,4
O=C(Nc1ccc(N2CCN(CC(O)(Cn3cncn3)c3ccc(F)cc3F)CC2)c(C(F)(F)F)c1)c1ccccc1 (configuration not stated),1,0.25,1,0.25,1,4,1,4
CCC(C)n1ncn(-c2ccc(N3CCN(c4ccc(OCC5COC(Cn6cncn6)(c6ccc(Cl)cc6Cl)O5)cc4)CC3)cc2)c1=O (configuration not stated) [ITRACONAZOLE],1,0.25,0.25,1,0.0156,0.25,0.0156,1
O=C(Nc1ccc(N2CCN(CC(O)(Cn3cncn3)c3ccc(F)cc3F)CC2)c(C(F)(F)F)c1)c1cccnc1 (configuration not stated),0.0625,,,0.25,,,,4
O=C(/C=C/c1cccc(Cl)c1)Nc1ccc(N2CCN(CC(O)(Cn3cncn3)c3ccc(F)cc3F)CC2)c(C(F)(F)F)c1 (configuration not stated),0.25,,,0.25,,,,4
CCCCC(=O)Nc1ccc(N2CCN(CC(O)(Cn3cncn3)c3ccc(F)cc3F)CC2)c(C(F)(F)F)c1 (configuration not stated),1,0.25,1,4,4,4,4,> 64
COc1ccc(C(=O)Nc2ccc(N3CCN(CC(O)(Cn4cncn4)c4ccc(F)cc4F)CC3)c(C(F)(F)F)c2)cc1 (configuration not stated),1,1,1,1,1,16,1,4
O=C(Nc1ccc(N2CCN(CC(O)(Cn3cncn3)c3ccc(F)cc3F)CC2)c(C(F)(F)F)c1)c1ccc(Cl)cc1Cl (configuration not stated),0.25,,,0.25,,,,0.25
O=C(/C=C/c1cccc(F)c1)Nc1ccc(N2CCN(CC(O)(Cn3cncn3)c3ccc(F)cc3F)CC2)c(C(F)(F)F)c1 (configuration not stated),0.25,,,0.25,,,,16
O=C(/C=C/c1ccc([N+](=O)[O-])cc1)Nc1ccc(N2CCN(CC(O)(Cn3cncn3)c3ccc(F)cc3F)CC2)c(C(F)(F)F)c1 (configuration not stated),0.0156,,,0.25,,,,4
O=C(/C=C/c1ccc(Cl)c(Cl)c1)Nc1ccc(N2CCN(CC(O)(Cn3cncn3)c3ccc(F)cc3F)CC2)c(C(F)(F)F)c1 (configuration not stated),0.25,,,0.25,,,,4
O=C(/C=C/c1ccco1)Nc1ccc(N2CCN(CC(O)(Cn3cncn3)c3ccc(F)cc3F)CC2)c(C(F)(F)F)c1 (configuration not stated),0.25,,,0.25,,,,4
